Holding throughout (format): cell-based
Assay [1] concerns the target T1, GABA-A receptor; alpha-1/beta-2/gamma-2 (Homo sapiens, UniProt P14867+P18507+P47870).
T1 sequence (P14867 whole entry): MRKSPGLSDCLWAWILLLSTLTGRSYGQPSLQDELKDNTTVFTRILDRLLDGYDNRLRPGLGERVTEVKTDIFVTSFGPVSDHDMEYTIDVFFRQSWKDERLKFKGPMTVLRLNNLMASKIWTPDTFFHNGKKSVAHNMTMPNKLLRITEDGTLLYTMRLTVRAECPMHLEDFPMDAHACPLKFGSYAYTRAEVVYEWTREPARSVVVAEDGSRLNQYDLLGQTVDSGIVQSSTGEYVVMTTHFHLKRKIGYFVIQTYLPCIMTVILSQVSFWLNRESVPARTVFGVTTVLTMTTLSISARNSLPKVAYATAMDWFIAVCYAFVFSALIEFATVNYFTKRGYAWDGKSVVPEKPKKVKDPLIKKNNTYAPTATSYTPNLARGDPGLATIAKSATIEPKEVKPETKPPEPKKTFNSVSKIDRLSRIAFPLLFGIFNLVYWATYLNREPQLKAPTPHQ
T1 sequence (P47870 whole entry): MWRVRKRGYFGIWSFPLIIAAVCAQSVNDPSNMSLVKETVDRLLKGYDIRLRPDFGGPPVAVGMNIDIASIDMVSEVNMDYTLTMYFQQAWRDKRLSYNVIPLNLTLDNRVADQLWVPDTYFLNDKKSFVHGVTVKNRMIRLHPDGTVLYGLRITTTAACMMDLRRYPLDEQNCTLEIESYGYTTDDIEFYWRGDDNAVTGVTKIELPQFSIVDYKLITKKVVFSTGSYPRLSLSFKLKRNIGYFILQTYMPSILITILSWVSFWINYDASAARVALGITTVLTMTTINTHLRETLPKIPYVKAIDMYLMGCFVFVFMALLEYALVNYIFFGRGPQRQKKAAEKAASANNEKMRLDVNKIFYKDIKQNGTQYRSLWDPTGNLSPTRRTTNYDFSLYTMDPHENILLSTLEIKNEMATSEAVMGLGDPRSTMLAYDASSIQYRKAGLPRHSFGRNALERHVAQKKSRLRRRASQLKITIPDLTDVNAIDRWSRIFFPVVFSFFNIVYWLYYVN
T1 sequence (P18507 whole entry): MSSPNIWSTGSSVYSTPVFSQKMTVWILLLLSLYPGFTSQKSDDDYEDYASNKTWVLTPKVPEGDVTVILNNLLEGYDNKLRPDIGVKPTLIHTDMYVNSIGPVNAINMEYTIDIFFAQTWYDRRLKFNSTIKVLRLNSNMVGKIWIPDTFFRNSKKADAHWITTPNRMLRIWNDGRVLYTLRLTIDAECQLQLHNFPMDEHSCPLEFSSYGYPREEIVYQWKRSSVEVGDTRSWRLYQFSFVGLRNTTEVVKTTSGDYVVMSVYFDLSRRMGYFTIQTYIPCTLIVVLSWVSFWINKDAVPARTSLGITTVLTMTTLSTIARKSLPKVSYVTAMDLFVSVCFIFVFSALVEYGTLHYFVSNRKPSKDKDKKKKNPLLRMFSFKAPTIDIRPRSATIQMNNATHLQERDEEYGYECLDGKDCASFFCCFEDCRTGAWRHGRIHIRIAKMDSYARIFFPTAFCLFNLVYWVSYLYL
The assay is described as follows: Positive allosteric modulation of GABAA alpha1beta2gamma2 receptor (unknown origin) stably expressed in CHO cells assessed as activation of GABA-induced response in presence of GABA by FLIPR assay.

Assay [2] deals with T2, GABA-A receptor; alpha-1/beta-2/gamma-2 (Homo sapiens) (UniProt P14867+P47870+P18507). Description: Additive positive allosteric modulation of GABAA alpha1beta2gamma2 receptor (unknown origin) stably expressed in CHO cells assessed as activation of GABA-induced response at 0.5 to 4 uM in presence of allopregnanolone by FLIPR assay. The conditions noted are these: filed as positive allosteric modulator, dose 0.5-4 µM, DDE = dose-dependent effect. In outline: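 The FLIPR membrane-potential assay used α1β2γ2-CHO cells. Compound was tested at 0.5, 1.0, 2.0 and 4.0 μM together with a fixed 0.25 μM allopregnanolone, and 2 μM GABA was added at 295 s. The fluorescence change at 270–330 s was normalized to 200 μM GABA. Plates included 2 μM GABA, 200 μM GABA and 0.2% DMSO controls.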

The target in assay [3] is T2, GABA-A receptor; alpha-1/beta-2/gamma-2 (Homo sapiens). The assay is described as follows: Positive allosteric modulation of GABAA alpha1beta2gamma2 receptor (unknown origin) stably expressed in CHO cells assessed as activation of GABA-induced response at 5 uM in presence of flumazenil by FLIPR assay. The note with it: filed as positive allosteric modulator. In outline: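 For the benzodiazepine-site test, α1β2γ2-CHO cells in the FLIPR membrane-potential assay received compound at 5 μM plus flumazenil at 0.001–10 μM, with 2 μM GABA added at 295 s. Activation was the fluorescence change at 270–330 s, normalized to 200 μM GABA. Controls were 2 μM GABA, 200 μM GABA and 0.2% DMSO.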

Assay [4] shares this target. Description: Positive allosteric modulation of GABAA alpha1beta2gamma2 receptor (unknown origin) stably expressed in CHO cells assessed as activation of GABA-induced response at 10 uM in presence of pregnenolone sulfate by FLIPR assay. The conditions noted are these: filed as positive allosteric modulator. In outline: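 Compound was held at 10 μM with pregnenolone sulfate at 0.001–10 μM in the FLIPR membrane-potential assay on α1β2γ2-CHO cells, and 2 μM GABA was added at 295 s. The fluorescence change at 270–330 s was normalized to 200 μM GABA. Controls were 2 μM GABA, 200 μM GABA and 0.2% DMSO.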

Assay [5] has the same target. The assay is described as follows: Additive positive allosteric modulation of GABAA alpha1beta2gamma2 receptor (unknown origin) stably expressed in CHO cells assessed as activation of GABA-induced response at 0.5 to 8 uM in presence of etazolate by FLIPR assay. The conditions noted are these: filed as positive allosteric modulator, dose 0.5-8 µM. In outline: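 In the FLIPR membrane-potential assay on α1β2γ2-CHO cells, compound at 0.5–8.0 μM was tested with etazolate at a fixed concentration (0.78 μM per the methods). 2 μM GABA was added at 295 s. The fluorescence change at 270–330 s was normalized to 200 μM GABA. Controls were 2 μM GABA, 200 μM GABA and 0.2% DMSO.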

Assay [6] shares this target. Description: Additive positive allosteric modulation of GABAA alpha1beta2gamma2 receptor (unknown origin) stably expressed in CHO cells assessed as activation of GABA-induced response at 0.5 to 8 uM in presence of diazepam by FLIPR assay. The conditions noted are these: filed as positive allosteric modulator, dose 0.5-8 µM. In outline:
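α1β2γ2-CHO cells were run in the FLIPR membrane-potential assay. Activation was the fluorescence change at 270–330 s, normalized to 200 μM GABA. Controls were 2 μM GABA, 200 μM GABA and 0.2% DMSO.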

The source made the active and inactive calls. The calls are words filed in the database; no cut-off is given here.

For the compound `C=C/C(C)=C/C[C@]1(C)[C@H](C)C[C@H](O)[C@]23C(=C[C@@H](OC(C)=O)C[C@@H]12)[C@@H](OC(C)=O)O[C@H]3OC(C)=O`, the concentration for a half-maximal effect (EC50) in assay [1] amounted to 0.5 µM.
Consider `O=C(/C=C/C=C/c1ccc2c(c1)OCO2)N1CCCCC1` [PIPERINE], for which the EC50 in assay [1] was 5.8 µM.
Regarding `C=C/C(C)=C/C[C@]1(C)[C@H](C)C[C@H](OC)[C@]23C(=C[C@@H](OC(C)=O)C[C@@H]12)[C@@H](OC(C)=O)O[C@H]3OC(C)=O`, in assay [2], the Activity entry was “Dde”. Moreover, the result in assay [3], in assay [4], in assay [5] and in assay [6] was Active. In addition, the 50% effective concentration (EC50) in assay [1] worked out at 1.4 µM.
As to `CC1=C2[C@H](/C=C(\C)C(=O)O)CC[C@@H](C)[C@H]2CC1` [VALERENIC ACID], the EC50 in assay [1] is 12.6 µM.
Turning to `C=CCc1ccc(O)c(-c2cc(CC=C)ccc2O)c1` [MAGNOLOL], in assay [1], the EC50 worked out at 4.8 µM.
Regarding `C=C/C(C)=C/C[C@]1(C)[C@H](C)C[C@H](OC(C)=O)[C@]23C(=C[C@@H](OC(C)=O)C[C@@H]12)[C@@H](OC(C)=O)O[C@H]3OC(C)=O`, in assay [1], the EC50 was 4.6 µM.

The EC50 is the midpoint of the concentration-response curve.

These data come from ChEMBL document CHEMBL5143681, “Clerodane Diterpenes from Casearia corymbosa as Allosteric GABAA Receptor Modulators” (J Nat Prod, 2022).
